Publication PMC6624389 (British Journal of Clinical Pharmacology, 2019)

Experiments:
Population PK model = type: in vivo, human
Summary of the method: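 The prior model was built from 534 plasma concentrations in 43 T2DM patients sampled serially after oral dosing. It was a 2-compartment model with first-order absorption (ADVAN4/TRANS4), log-normal interindividual variability and proportional residual error, fitted by FOCE with interaction. It served via $PRIOR to fit trough concentrations from four later studies. Covariates on CL/F were tested stepwise. Plasma drug was measured by LC–MS/MS (LLOQ 1 ng/mL).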

[1] = tested on: Japanese healthy subjects and patients with T2DM; test: Phase I and clinical pharmacology studies; type: in vivo, human
Summary of the method: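 Oral dosing in three studies. Healthy subjects received single fasted doses of 1–300 mg, or 20–100 mg daily after a standardized meal. T2DM patients received 50 or 100 mg daily for 14 days. A single 50 mg dose was given to T2DM patients grouped by eGFR. Urine was collected for 24 h predose and in postdose intervals, and UGE24h was calculated. Pooled data from 137 subjects were plotted against FPG and AUC24h.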

[2] = tested on: T2DM patients with moderate renal impairment; conditions: cited from earlier work
[3] = tested on: Japanese patients with T2DM; conditions: once daily 50 mg for 16 weeks; cited from earlier work
[4] = cited from earlier work
[5] = tested on: Japanese healthy subjects and patients with T2DM; test: PK/PD maximum effect; type: in vivo, human
Summary of the method: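 Emax model fitted in NONMEM (FOCE with interaction) to pooled healthy-subject and T2DM data from three studies. AUC24h came from noncompartmental analysis, and UGE24h was taken over matching intervals. Emax was modelled as dependent on FAC (FPG × GFR) up to a threshold of 18 000 and constant above it. There was no interindividual variability, and residual error was additive plus proportional. Covariates were added stepwise (P < .05) and removed backward (P < .001), and the model was bootstrapped.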

[6] = tested on: Japanese patients with T2DM; test: Simulation of steady-state ΔUGE24h by the final PK/PD model; set-up: species or system human; conditions: 50 mg once daily
Summary of the method: (§1)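 Steady state was simulated for 887 Japanese T2DM patients at 12.5, 25, 50 and 100 mg once daily. AUC24h came from individual post-hoc CL/F of the final PopPK model, and ΔUGE24h came from the final PK/PD model. The 50 mg regimen was also summarized by eGFR class (≥90, 60 to <90, 30 to <60 mL/min/1.73 m2). Results are given as median and 2.5th–97.5th percentiles.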

[7] = cited from earlier work; remark: listed apart in the source
[8] = tested on: Japanese healthy subjects and patients with T2DM; conditions: phase I and clinical pharmacology studies; cited from earlier work
[9] = Simulation of steady-state AUC24h using post-hoc CL/F from the final PopPK model; set-up: species or system human
Summary of the method: as §1

T2DM patients [10] = conditions: once daily 12.5, 25, 50 and 100 mg, 12 weeks; cited from earlier work
[11] = cited from earlier work; remark: listed apart in the source
T2DM patients [12] = conditions: T2DM patients with mean FPG 8–9 mmol/L (144–162 mg/dL); cited from earlier work

SMILES: OC[C@H]1O[C@@H](c2ccc(F)c(Cc3cc4ccccc4s3)c2)[C@H](O)[C@@H](O)[C@@H]1O [ipragliflozin]
- Interindividual variability of CL/F (Population PK model; base model, before covariates): 26.8%
- Interindividual variability ω^2: CL (Population PK model; final PopPK model): 0.0533
- Vd/F (Population PK model; human, plasma, oral): 39.4 L
- first order absorption rate constant Ka (Population PK model; population mean, T2DM patients): 6.38 h⁻¹
- oral clearance CL/F (Population PK model; population mean, T2DM patients): 9.47 L/h
- effects on UGE at low doses ([1]; 1 and 3 mg single dose, healthy subjects, Study A): no significant effects
- UGE after single and multiple doses ([1]; healthy subjects and T2DM patients, exploratory assessment): dose‐dependent increase
- antidiabetic effect [2]: weaker antidiabetic effect
- decreasing FPG and HbA1c levels versus placebo [3]: superior to a placebo
- tolerability [3]: well tolerated
- urinary excretion ratio of unchanged ipragliflozin [4]: approximately 1%
- glucose excretion effect versus dose ([5]; above 50 mg daily dose, suggested by PK/PD model): almost reaches the maximum level
- Emax of ΔUGE24h: FAC > 18 000 ([5]; population mean, constant above FAC threshold): 107 g/24 h
- Emax of ΔUGE24h: FAC ≤ 18 000 ([5]; population mean, reference FPG 100 mg/dL and GFR 90 mL/min): 72.3 g/24 h
- change in ΔUGE24h, moderate renal impairment compared to normal renal function [6]: 0.76 fold
- protein binding ex vivo [7]: ~ 96%
- exposure versus dose [8]: increase dose‐dependently
- tolerability [8]: consistently well tolerated
- urinary glucose excretion (UGE) versus dose [8]: increase dose‐dependently
- higher exposure in moderate renal impairment patients with T2DM ([9]; descriptive comparison of assessed AUC and simulation by final PopPK model): about 20%
- change in exposure caused by covariates other than GFR (BSA, TPRO, TBIL) ([9]; final PopPK model): ≤ 10%
- increase in AUC24h, moderate renal impairment compared to normal renal function ([9]; simulation, 50 mg once daily, T2DM patients): 1.17 fold
- fasting plasma glucose (FPG) and HbA1c levels (T2DM patients [10]): dose‐dependent decreases
- oral bioavailability [11]: > 90%

SMILES: OC[C@H]1O[C@@H](c2ccc(Cl)c(Cc3ccc(O[C@H]4CCOC4)cc3)c2)[C@H](O)[C@@H](O)[C@@H]1O [empagliflozin]
- Emax (T2DM patients [12]): 120 g/24 h
